The structures appear in SMILES notation.

Assay [1] has as its target T1, GABA-A receptor; anion channel (Rattus norvegicus) (UniProt O09028+P15431+P18506+P18508+P19969+P20236+P23574+P23576+P28471+P28473+P30191+P62813+P63079+P63138+Q91ZM7+Q9ES14). As to the kind of experiment: Displacement of [35S]TBPS binding to rat cortical homogenates (control). The gist of the method: (§1)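 Cortical homogenate (twice-washed, 1:15) pretreated 1 h on ice with acylator (60 nM or 600–2400 nM) plus 200 mM NaCl. It was then washed five times by centrifugation in pH 7.4 phosphate/100 mM NaCl and resuspended chloride-free. Saturation binding used 2–5 nM [35S]TBPS with 0–160 nM unlabeled TBPS, 200 mM NaCl, 2 h at 25 °C. Nonspecific binding was defined by 20 µM picrotoxinin. Kd and Bmax came from Scatchard plots, mean of 3–5 experiments.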

Assay [2] has as its target Gamma-aminobutyric acid receptor subunit gamma-1 (Rattus norvegicus) (UniProt P23574). As to the kind of experiment: Displacement of [35S]TBPS binding to rat cortical homogenates at 60 nM. The gist of the method:
as §1
(In general: Loss of bound radioactivity is the signal in a displacement assay; it reports binding, not function.)

For assay [3], the target named is GABA-A receptor; anion channel. As to the kind of experiment: Inhibition of [35S]TBPS binding to rat cortical membranes. The class given is cell membranes, Membrane. The gist of the method: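 Coincubation: 5 nM [35S]TBPS and acylator (5–1000 nM or 50–10000 nM, depending on ligand) were added simultaneously to washed cortical homogenate. Incubation was in pH 7.4 potassium phosphate with 200 mM NaCl, 2 h at 25 °C. Binding was read by filtration and scintillation, with nonspecific binding defined by 20 µM picrotoxinin. Inhibition was taken as percent of control; N ≥ 3.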

In assay [4] the target is GABA-A receptor; anion channel. The assay can be described thus: Inhibition of [35S]-TBPS binding to rat cortical membranes after 60 minute pre-incubation with radioligand. It counts as cell membranes, Membrane. The gist of the method: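 Washed cortical homogenate was incubated with 5 nM [35S]TBPS for 60 min before acylator was added, in pH 7.4 potassium phosphate with 200 mM NaCl at 25 °C. Bound radioligand was collected by GF/B filtration and counted by scintillation. Nonspecific binding was defined by 20 µM picrotoxinin. Inhibition was expressed as percent of control binding without acylator; N ≥ 1.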

For assay [5], the target named is GABA-A receptor; anion channel. As to the kind of experiment: Apparent affinity by displacement of pre-incubated [35S]-TBPS from rat cortical homogenates (control). The gist of the method: as §1
Assay [6] addresses Gamma-aminobutyric acid receptor subunit gamma-1 (Rattus norvegicus, UniProt P23574). As to the kind of experiment: Apparent affinity by displacement of preincubated [35S]TBPS from rat cortical homogenates at 60 nM. The gist of the method: as §1
Assay [7] deals with GABA-A receptor; anion channel. As to the kind of experiment: Apparent affinity by displacement of preincubated [35S]TBPS from rat cortical homogenates at 2400 nM. The gist of the method:
as §1

Assay [8] concerns the target T1, GABA-A receptor; anion channel (Rattus norvegicus). The assay can be described thus: Displacement of [35S]TBPS binding to rat cortical homogenates at 1200 nM. The gist of the method:
as §1

Assay [9] has the same target. The assay can be described thus: Displacement of [35S]TBPS binding to rat cortical homogenates at 1500 nM. The gist of the method:
as §1

For assay [10] the target is unchanged. The assay can be described thus: Displacement of [35S]TBPS binding to rat cortical homogenates at 2400 nM. The gist of the method:
as §1

Assay [11] has the same target. The assay can be described thus: Displacement of [35S]TBPS binding to rat cortical homogenates at 600 nM. The gist of the method: as §1
Assay [12] has as its target GABA-A receptor; anion channel. As to the kind of experiment: Apparent affinity by displacement of preincubated [35S]TBPS from rat cortical homogenates at 1200 nM. The gist of the method: as §1
In assay [13] the target is GABA-A receptor; anion channel. The assay can be described thus: Apparent affinity by displacement of preincubated [35S]-TBPS from rat cortical homogenates at 1500 nM. The gist of the method:
as §1

Assay [14] has as its target GABA-A receptor; anion channel. The assay can be described thus: Apparent affinity by displacement of pre-incubated [35S]-TBPS from rat cortical homogenates at 600 nM. The gist of the method:
as §1

Gamma-aminobutyric acid receptor subunit gamma-1, sequence (P23574 whole entry): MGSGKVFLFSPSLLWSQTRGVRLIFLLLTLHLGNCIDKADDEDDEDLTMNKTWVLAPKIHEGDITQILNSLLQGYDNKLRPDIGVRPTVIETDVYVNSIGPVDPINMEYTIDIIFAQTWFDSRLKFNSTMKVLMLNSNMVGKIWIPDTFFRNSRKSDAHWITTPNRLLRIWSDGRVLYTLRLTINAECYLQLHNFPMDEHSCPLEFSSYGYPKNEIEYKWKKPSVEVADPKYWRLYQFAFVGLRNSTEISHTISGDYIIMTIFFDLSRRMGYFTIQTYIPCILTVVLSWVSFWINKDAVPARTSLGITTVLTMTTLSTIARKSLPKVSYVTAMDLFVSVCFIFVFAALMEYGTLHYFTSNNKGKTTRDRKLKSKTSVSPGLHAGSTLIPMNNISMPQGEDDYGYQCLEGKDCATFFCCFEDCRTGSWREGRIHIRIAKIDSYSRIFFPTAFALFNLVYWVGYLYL
Gamma-aminobutyric acid receptor subunit gamma-1 (Rattus norvegicus), sequence (P23574 whole entry): as above

The IC50 is the midpoint of a concentration-inhibition curve. The low end stands for greater potency in that assay, the high end for weaker potency in that assay. In the case of `CC(C)(C)C12COC(c3ccc(N=C=S)cc3)(OC1)OC2`, the Bmax in assay [1] turned out to be 955 fM assay-1; in assay [2] it was 644 fM assay-1. The IC50 was found to be 62 nM in assay [3] and 90 nM in assay [4]. Besides, the Kd was 47 nM in assay [5] and 72.2 nM in assay [6].

Regarding `CC(C)(C)C12COC(c3cccc(N=C=S)c3)(OC1)OC2`, the Kd in assay [7] was determined as 73.8 nM; in assay [5], 35.3 nM; in assay [12], 51.8 nM; in assay [13], 55.8 nM; in assay [14] it was 44.5 nM. The Bmax in [1] worked out at 1080 fM assay-1; in [8], 889 fM assay-1; in [9], 928 fM assay-1; in assay [10], 1010 fM assay-1; in assay [11], 925 fM assay-1. Besides, the values for the IC50 in assay [3] and in [4] were 570 nM and 5400 nM, respectively.

Regarding `CC(C)(C)C12COC(c3ccccc3N=C=S)(OC1)OC2`, the Kd was 58 nM in [7]; 46.7 nM in assay [5]; 50.7 nM in assay [12]; 56.3 nM in assay [13]; 57.3 nM in assay [14]. Besides, the Bmax in assay [1] worked out at 963 fM assay-1; in [8], 817 fM assay-1; in [9] it was 869 fM assay-1; in assay [10], 1030 fM assay-1; in [11] it was 915 fM assay-1. In addition, the IC50 in [3] is 609 nM; in assay [4] it was 7500 nM.
